Assay: Toxicity liver stage against HepG2, at 10uM
Assay type: cell-based
Set-up: test concentration 10 uM, cell line HepG2-A16-CD81EGFP
Settings: human, HepG2-A16-CD81EGFP cells; read-out: INHIBITION
Summary of the method: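 Uninfected HepG2-A16-CD81EGFP cells, 3 × 10^3 per well, 1536-well, plated on prespotted compound at 10 μM final, parasite-free screening media added to match infected plates; puromycin 10 μM positive, DMSO 0.5% negative; run in parallel with 48 h PbLuc assay at 37 °C, 5% CO2; viability by CellTiter-Glo luminescence, normalized to controls.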

Row | Structure (SMILES) | cytotoxicity at 10 µM [%]
1 | Cc1ccc(OCCn2cnc3oc(C)c(C(=O)O)c3c2=O)cc1 | -8.17
2 | COCc1noc(-c2nn(-c3ccccc3F)c3c2CCC3)n1 | -2.68
3 | O=C([C@@H]1C[C@@H]2CCN(CCc3ccccc3)C[C@H]2O1)N1CCCC1 | 0.307
4 | NCCC1CN(Cc2cnc3c(-c4ccccc4)cnn3c2)CCO1 (centres undefined) | -3.92
5 | CCC(C(=O)NCc1ccncc1)N(c1cccc(Cl)c1)S(C)(=O)=O (centres undefined) | -4.31
6 | O=C(Cc1cccc(F)c1)N1CCn2cc(Cn3cccn3)nc2C1 | -84.3
7 | COc1cccc(N2CCN(Cc3nccn3C(C)C)CC2=O)c1 | 1.85
8 | CCC(C)N(Cc1ccncc1)C(=O)CCSC (centres undefined) | -0.146
9 | COC(=O)[C@@H]1CN(C(=O)c2cscn2)C[C@H]1c1ccc(OC)cc1 | -31.6
10 | COc1c(C2CCCN2C(=O)c2cccn2C)c(C)nn1C (centres undefined) | -1.88
11 | CC(C)c1nc2c(n1C)CCN(Cc1nc(-c3ccco3)no1)C2 | -0.403
12 | Cc1c(F)cc(C(=O)O)cc1S(=O)(=O)Nc1ccccc1 | -4.54
13 | CCc1ncc2c(n1)CN(Cc1nnc(CC)o1)CC2 | -8.8
14 | c1ccc(CCc2n[nH]c(CCN3CCCCC3)n2)cc1 | 5.05
15 | CC(C)(CNC1CCCN(Cc2ccccc2F)C1)CN1CCOCC1 (centres undefined) | 6.21
16 | CCOC(=O)[C@]12CCCN(Cc3nccs3)C[C@H]1CN(CC(C)C)C2 | -2.85
17 | Cc1nc(C2CCCN(C(=O)CCCn3ccnc3C)C2)no1 (centres undefined) | -13.4
18 | C=C(C)CN(CC)C(=O)Nc1ccccc1CN(C)C(C)=O | -9.6
19 | CC(C)n1ccc(CN2CCOC(CNc3cccnn3)C2)n1 (centres undefined) | -16.6
20 | Cc1nc(C)n(C2CCCN(C(=O)c3csc(CC(C)C)n3)C2)n1 (centres undefined) | -17.3
21 | CCc1nc(C)c(C(=O)N2CCNCC2C(=O)NCc2ccncc2)o1 (centres undefined) | -3.64
22 | Cc1cc(CNC(=O)CC2CCN(C(C)C)CC2)n(C)n1 | -1.77

Row | Structure (SMILES) | cytotoxicity at 10 µM [%]
23 | CCn1nc(C(=O)N2CCCC2c2noc(C)n2)ccc1=O (centres undefined) | 4.99
24 | O=C(c1ccncc1)N1CCCC1C1CCN(Cc2ccccc2)CC1 (centres undefined) | 7.43
25 | NC(=O)c1ccn(COc2ccccc2Cl)n1 | 2.96
26 | CSc1nnc(CC2CCN(C(=O)COc3cccnc3)CC2)n1C | -45.9
27 | COCc1nc(-c2ccnc(N3CCNCC3)n2)no1 | 12.5
28 | CC(C)CCNC(=O)CNC(=O)N1CCc2c([nH]c3ccc(Cl)cc23)C1 | 6.73
29 | COCCCN1C(=O)CC[C@H]2CN(Cc3ncc[nH]3)CC[C@H]21 | -0.462
30 | O=C([C@@H]1CCO[C@@H]2CCN(CC3CCOCC3)C[C@H]21)N1CCCC1 | -114
31 | COC(=O)[C@@H]1CN(C(=O)NC(C)C)CCN1S(=O)(=O)c1ccccc1 | 2.17
32 | Cn1nc(N2CCCC(C(=O)Nc3nc4ccccc4[nH]3)C2)ccc1=O (centres undefined) | 1.08
33 | COCC1CC2(CCN(Cc3ccc(C)o3)CC2)CN1C(C)C (centres undefined) | -2.42
34 | Cc1ccc(C(C(=O)NCc2n[nH]c(N)n2)N(C)C)cc1 (centres undefined) | 0.529
35 | CCN1CCn2c(C)cnc2C12CCN(C(=O)C(C)C)CC2 | 3.06
36 | CCC1CN(Cc2cccc(C(=O)N(C)C)c2)CCN1CCOC (centres undefined) | -2.99
37 | CCC/C=C/c1ccc(CN2CCCC2)cn1 | -16.1
38 | Cc1ccc(CNC(=O)c2nc3c(o2)CN(c2ncccn2)C3)o1 | -5.58
39 | CC(C)C[C@H](NC(=O)Cn1ccc2c(Cl)cccc21)C(=O)O | 5.19
40 | CC(C)NC(=O)N1CCC2(CC(=O)N(c3cccc(C#N)c3)C2)C1 (centres undefined) | 5.66
41 | CC(C)n1nc(CN2CCOCC2)c2c1CN(Cc1ccsc1)C2 | -132
42 | CCc1ncc2c(n1)CN(c1cc(NCCO)nc(N)n1)C2 | -4.49
43 | CCc1cc(N2CCN(C(C)=O)CC2)n2nc(C)c(C)c2n1 | 3.96
44 | N#Cc1ccc(OC2CCN(C(=O)c3ccccc3Cl)CC2)nc1 | 3.93

Row | Structure (SMILES) | cytotoxicity at 10 µM [%]
45 | CC(=O)Nc1ncc(S(=O)(=O)N2CCCC(C)C2)s1 (centres undefined) | 2.28
46 | Cc1noc(C)c1CN1C[C@@H]2C[C@@H](C)O[C@@H]2C1 | 4.06
47 | Cc1nn(C)c2c(NCc3ccncc3)nc(C3CC3)nc12 | -4.17
48 | CC(C)(C)n1nc(C2CC2)cc1C(=O)NCC1(C(N)=O)CCOCC1 | -11.1
49 | O=c1[nH]nc2c(S(=O)(=O)N3CCCCC3)cccn12 | 2.41
50 | Cc1nn(C)cc1Cn1cc(Cl)c(N)n1 | -5.61
51 | CCc1oc2ccc(NS(=O)(=O)CC)cc2c1C(=O)OC | 5.05
52 | COCC1CN(C(=O)CC2=CCCCC2)Cc2nnn(CC3CC3)c21 (centres undefined) | -116
53 | Cn1cccc1C(=O)NC[C@H]1C[C@@H]2CN(C(=O)c3ccco3)C[C@@H]2O1 | -105
54 | CCc1oc(C(=O)N[C@@H]2c3ccccc3C[C@@H]2O)cc1CN1CCCC1 | -5.65
55 | Cc1cnn(CC2CCCCN2Cc2noc(C3CC3)n2)c1 (centres undefined) | -9.32
56 | Cc1cc(CN2CCC3(CC2)CC(C(=O)O)N(C(=O)C2CC2)C3)oc1C (centres undefined) | -7.32
57 | COCc1cc(N2CCc3onc(-c4cccc(OC)c4)c3C2)ncn1 | 14.4
58 | N#Cc1cccc(OCCN2CCCC2C(=O)NC2CC2)c1 (centres undefined) | -3.78
59 | Cc1c[nH]nc1C1CCN(C(=O)C2CCOCC2)C1 (centres undefined) | 4.71
60 | Cn1nc(CNC(=O)c2ccc(Cl)cc2)c2c1CCOC2 | 5.86
61 | COc1ccc(CN(C)[C@@H]2CN(C(=O)c3cccs3)C[C@H]2O)cc1 | -0.619
62 | Cc1cccc(C(C(=O)NCC2(Cn3nc(C)cc3C)CC2)N(C)C)c1 (centres undefined) | 2.18
63 | Cc1noc(C)c1CN1CCOCC12CCN(c1ncccn1)CC2 | -104
64 | CN(C)c1cccc(C(=O)N2CCC(c3n[nH]c(C4CC4)n3)CC2)c1 | -11.2
65 | CCn1c(Cn2cncn2)nnc1C1CCN(Cc2cccnc2)CC1 | 5.91
66 | CN(C)C[C@H]1OC[C@@H]2CCN(C(=O)c3cccn3C)C[C@@H]21 | -2.29

Row | Structure (SMILES) | cytotoxicity at 10 µM [%]
67 | CC(c1cccc(-c2ncccc2C#N)c1)N(C)C (centres undefined) | -5.4
68 | CCN(Cc1cccc(F)c1)S(=O)(=O)N1CCOCC1 | -1.71
69 | CC(C)c1cc(C(=O)N2CCN(c3ccc(F)c(Cl)c3)CC2)n(C)n1 | 19.7
70 | OC(CN(Cc1ccccc1)Cc1ccncc1)c1ccco1 (centres undefined) | 24.7
71 | CCNC(=O)NCc1ccc(-n2ccc(C(F)(F)F)n2)cc1 | -4.7
72 | Cc1ccc(C(=O)Cc2c(Cl)nc3n(C)c(=O)n(C)c(=O)n23)cc1 | -3.96
73 | CC1=Nc2c(c(O)nn2C2CCOCC2)C(c2cccnc2)S1 (centres undefined) | 5.11
74 | COCC1c2c(cnn2C)CCN1Cc1ccsc1 (centres undefined) | -13.3
75 | CC(C)N1CC[C@@H]2[C@H](COCC3CC3)CN(C)C(=O)[C@@H]2CC1 | 6.8
76 | CN1C(=O)c2ccc(NC(=O)CSc3ccc4c(c3)CCC4)cc2C1=O | 0.0636
77 | Cc1cc(C2CCCN2C(=O)CN2CC3(CCNCC3)OC2=O)on1 (centres undefined) | 16.4
78 | COc1ccccc1NCc1cscn1 | -0.358
79 | CN(Cc1ccc(C(N)=O)cc1)c1ccc(C(F)(F)F)cn1 | 7.98
80 | Cc1ncc2c(n1)CCN(C(C(N)=O)c1ccccc1)C2 (centres undefined) | -2.62
81 | Cc1cccc(CNC(=O)CNc2cc(CO)ccc2Cl)c1 | 1.73
82 | O=C(c1ccncc1)N1CCCC(c2ncncc2-c2ccncc2)C1 (centres undefined) | -17.2
83 | O=c1c(=CS(=O)(=O)Nc2ccccc2)[nH]c(=O)n2cccc12 | 0.458
84 | CCCN1CC[C@@H]2OC[C@H](C(=O)Nc3cccnc3)C[C@@H]2C1 | 5.7
85 | COc1ccccc1-c1cc(NC(=O)CC2CCS(=O)(=O)C2)[nH]n1 (centres undefined) | -113
86 | COCCN1CCOCC12CCN(C(=O)c1c[nH]c3ccccc13)CC2 | -69.8
87 | O=C(NC1CCN(c2ncccc2F)C1)c1cccc(-n2ccnn2)c1 (centres undefined) | 7.49
88 | CC(C)(C)c1cc(NC(=O)CN2CCCC2Cn2cncn2)on1 (centres undefined) | 5.91

Row | Structure (SMILES) | cytotoxicity at 10 µM [%]
89 | COc1ccc(CNC(=O)CNc2ccccc2OC)cc1 | -2.25
90 | Cc1nn(C)c(N2CCOCC2)c1CNCc1ccc(CO)c(F)c1 | -14.5
91 | Cc1cccc(C)c1OCCNC(=O)C(C)n1cncn1 (centres undefined) | -1.46
92 | Cc1cc(CN(C)C(=O)c2ccc(Cl)c(S(C)(=O)=O)c2)no1 | -2.77
93 | CCc1cc(CNC(=O)NCC(c2ccco2)N2CCCC2)[nH]n1 (centres undefined) | 0.238
94 | CC(C)CCC(=O)N1CCN(C(C)c2nnc(CC(C)C)o2)CC1 (centres undefined) | -8.82
95 | COc1cc(C)c(CN2CCC3(CC2)[C@H](O)C[C@@H]3OCCN)cc1C | 13.6
96 | O=C(CC1=CCCCC1)Nc1ncn(CC(=O)N2CCCCCC2)n1 | 1.72
97 | CCCN1CCCN(CCCOc2cccc(C#N)c2)CC1 | 18
98 | Cc1cc(NC2CC3(CCN(Cc4cscn4)C3)C2)ncn1 (centres undefined) | -2.13
99 | Cc1ccoc1C(=O)N1CCCc2c(c(=O)n(C)n2C)C1 | 11.7
100 | Cc1nccn1CC1CCN(C(=O)c2cccs2)CC1 | -14.2
101 | CCCC12CN3CC(CCC)(CN(C1)C3c1[nH]c(=O)[nH]c(=O)c1C)C2=O (centres undefined) | 4.17
102 | CCS(=O)(=O)N[C@@H]1CN(Cc2cc(C)on2)C[C@@H]2CCCO[C@@H]21 | -6.01
103 | CSCC(=O)N1CCCC1c1noc(C2CC2)n1 (centres undefined) | 17
104 | Cc1ccccc1N1CC2(CCN(S(=O)(=O)c3cccs3)C2)CC1=O (centres undefined) | 14.1
105 | CN(C)C(=O)CN1CCC2(C1)CN(CC1CCOCC1)C2 | -9.91
106 | O=c1cccnn1CC1CN(Cc2ccsc2)Cc2nccn2C1 (centres undefined) | 1.31
107 | Cc1[nH]c2c(F)cccc2c1CC(=O)NCCCc1csc(N)n1 | -3.57
108 | CN1CCCC1c1cncc(C(=O)NCC2CC2)n1 (centres undefined) | -8.41
109 | CCOC(=O)CC(c1ccc(OC)cc1)c1c(O)n[nH]c1C (centres undefined) | -0.244

From ChEMBL document CHEMBL4513216, “Probing the Open Global Health Chemical Diversity Library for Multistage-Active Starting Points for Next-Generation Antimalarials” (ACS Infect Dis, 2020)
